Active and inactive are the calls of the source. No cut-off for these calls is given here.
Key:
L1210 = experiment: Cytotoxicity against mouse L1210 cells after 48 hrs; type: functional, cell-based; conditions: L1210, 48 h
Summary of the method: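 Murine L1210 lymphoid leukemia cells exposed to graded compound concentrations in RPMI 1640 at 37 °C for 48 h. IC50 is the concentration giving 50% growth inhibition.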

CCRF-CEM = experiment: Cytotoxicity against human CEM cells after 72 hrs; type: functional, cell-based
Summary of the method: (§1)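 Compounds tested over a range of concentrations on cells in RPMI 1640 medium at 37 °C for 72 h. IC50 taken as the concentration inhibiting cell growth by 50%.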

[1] = Cytotoxicity against human Molt4/C8 cells after 72 hrs; type: functional, cell-based; conditions: MOLT-4, 72 h; summary of the method: as §1
[2] = Lipophilicity, log P of the compound; type: physicochemical; conditions: calculated
Summary of the method: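 Calculated logP, generated with the JME molecular editor rather than measured.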

Liver = experiment: Stimulation of respiration in rat liver mitochondria; type: functional
Summary of the method: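 Liver mitochondria isolated from rats anesthetized with isoflurane and decapitated. Oxygen consumption measured by polarography. Compound tested at 10 μM, with a DMSO solvent control (4 μL). Differences judged against standard deviations.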

Row | logP [2] | Structure (SMILES) | IC50 (L1210) [µM] | IC50 (CCRF-CEM) [µM] | IC50 [1] [µM] | Activity (Liver)
1 | 4.53 | COc1cc(/C=C2\CCC/C(=C\c3cccc([N+](=O)[O-])c3)C2=O)cc(OC)c1OC | 42.2 | 45.2 | 44 | 
2 | 4.9 | O=C1/C(=C/c2ccccc2)CCC/C1=C\c1cccc([N+](=O)[O-])c1 | 9.44 | 2.29 | 1.7 | 
3 | 4.96 | COc1ccc(/C=C2\CCC/C(=C\c3cccc([N+](=O)[O-])c3)C2=O)cc1 | 29.5 | 8.22 | 7.98 | 
4 | 4.93 | O=C1/C(=C/c2ccccc2)CCC/C1=C\c1ccc([N+](=O)[O-])cc1 | 9.8 | 9.32 | 8.35 | 
5 | 4.56 | COc1cc(/C=C2\CCC/C(=C\c3ccc([N+](=O)[O-])cc3)C2=O)cc(OC)c1OC | 6.97 | 4.61 | 6.42 | Active
6 | 4.98 | COc1ccc(/C=C2\CCC/C(=C\c3ccc([N+](=O)[O-])cc3)C2=O)cc1 | 240 | 250 | 300 | 
7 | 5.58 | O=C1/C(=C/c2ccc(Cl)cc2)CCC/C1=C\c1cccc([N+](=O)[O-])c1 | 9.16 | 1.75 | 2.02 | 
8 | 5.06 | O=C1/C(=C/c2ccc(F)cc2)CCC/C1=C\c1cccc([N+](=O)[O-])c1 | 16.3 | 5.05 | 5.12 | 
9 | 5.35 | Cc1ccc(/C=C2\CCC/C(=C\c3cccc([N+](=O)[O-])c3)C2=O)cc1 | 41.8 | 10.1 | 9.53 | 
10 | 4.33 | COc1cc(/C=C2\CCC/C(=C\c3ccccc3[N+](=O)[O-])C2=O)cc(OC)c1OC | 1.52 | 0.402 | 0.702 | Active
11 | 5.01 | CN(C)c1ccc(/C=C2\CCC/C(=C\c3cccc([N+](=O)[O-])c3)C2=O)cc1 | 156 | 11.7 | 10.9 | 

The remaining lines, values behind:

Row | Structure (SMILES) | logP [2] | IC50 (L1210) [µM] | IC50 (CCRF-CEM) [µM] | IC50 [1] [µM] | Activity (Liver)
12 | Cc1ccc(/C=C2\CCC/C(=C\c3ccc([N+](=O)[O-])cc3)C2=O)cc1 | 5.38 | 8.16 | 8.53 | 8.44 | 
13 | O=C1CCCC/C1=C\c1ccc([N+](=O)[O-])cc1 |  | 46.5 | 19.3 | 13.9 | 
14 | O=C1/C(=C/c2ccccc2)CCC/C1=C\c1ccccc1[N+](=O)[O-] | 4.7 | 4.84 | 0.925 | 1.48 | 
15 | O=C1/C(=C/c2ccc(F)cc2)CCC/C1=C\c1ccc([N+](=O)[O-])cc1 | 5.08 | 26.8 | 18.6 | 17.1 | 
16 | Cc1ccc(/C=C2\CCC/C(=C\c3ccccc3[N+](=O)[O-])C2=O)cc1 | 5.15 | 7.77 | 6.09 | 7.52 | 
17 | CN(C)c1ccc(/C=C2\CCC/C(=C\c3ccccc3[N+](=O)[O-])C2=O)cc1 | 4.8 | 164 | 168 | 122 | 
18 | O=C1CCCC/C1=C\c1cccc([N+](=O)[O-])c1 |  | 50.1 | 8.12 | 8.28 | 
19 | O=C1/C(=C/c2ccc(F)cc2)CCC/C1=C\c1ccccc1[N+](=O)[O-] | 4.86 | 8.4 | 1.51 | 1.87 | 
20 | CN(C)c1ccc(/C=C2\CCC/C(=C\c3ccc([N+](=O)[O-])cc3)C2=O)cc1 | 5.03 | > 500 | > 500 | > 500 | 
21 | O=C1CCCC/C1=C\c1ccccc1[N+](=O)[O-] |  | 23.8 | 36.4 | 33.3 | 
22 | O=C1/C(=C/c2ccc(Cl)cc2)CCC/C1=C\c1ccc([N+](=O)[O-])cc1 | 5.61 | 9.41 | 8.18 | 9.12 | 
23 | O=C1/C(=C/c2ccc(Cl)cc2)CCC/C1=C\c1ccccc1[N+](=O)[O-] | 5.38 | 9.38 | 1.75 | 3.86 | 
24 | COc1ccc(/C=C2\CCC/C(=C\c3ccccc3[N+](=O)[O-])C2=O)cc1 | 4.76 | 42.4 | 7.45 | 8.9 | 
